Bounds are passed on as bounds.

In ChEMBL document CHEMBL4477266, “Discovery of N-(benzyloxy)-1,3-diphenyl-1H-pyrazole-4-carboxamide derivatives as potential antiproliferative agents by inhibiting MEK” (Bioorg Med Chem, 2016) one finds GI50, CC50 and IC50 data, which are given here for 21 molecules.

For data set [1], the system named is HeLa. The experiment in a line: Antiproliferative activity against human HeLa cells after 48 hrs in presence of 10% FBS by MTT method. It counts as functional. The procedure, abridged: (§1)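 Cells were grown to log phase in DMEM with 10% fetal bovine serum at 37 °C under humidified 5% CO₂. They were seeded at 10⁵ cells/well and left 24 h to reattach. Compounds were added at increasing concentrations with 10% FBS for 48 h. Values are the mean of three independent experiments, each run in triplicate.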
Background: Tetrazolium assays rely on reduction of a dye to a coloured formazan, in cell work by metabolically active cells.

The subject of data set [2] is MCF7. Nature of the data set: Antiproliferative activity against human MCF7 cells after 48 hrs in presence of 10% FBS by MTT method. It is filed as functional. As to conditions: MCF7, 48 h. The essentials: as §1
Data set [3] concerns A549. The experiment in a line: Antiproliferative activity against human A549 cells after 48 hrs in presence of 10% FBS by MTT method. As to conditions: A549, 48 h. It is filed as functional. The procedure, abridged:
as §1

The nature of data set [4]: Antiproliferative activity against human 293T cells after 48 hrs in presence of 10% FBS by MTT method. It is filed as cell-based. As to conditions: 293T (HEK-293T) cells. The essentials:
as §1

Data set [5] deals with T1, Aurora kinase A (Homo sapiens, UniProt O14965).
T1 sequence (O14965 whole entry): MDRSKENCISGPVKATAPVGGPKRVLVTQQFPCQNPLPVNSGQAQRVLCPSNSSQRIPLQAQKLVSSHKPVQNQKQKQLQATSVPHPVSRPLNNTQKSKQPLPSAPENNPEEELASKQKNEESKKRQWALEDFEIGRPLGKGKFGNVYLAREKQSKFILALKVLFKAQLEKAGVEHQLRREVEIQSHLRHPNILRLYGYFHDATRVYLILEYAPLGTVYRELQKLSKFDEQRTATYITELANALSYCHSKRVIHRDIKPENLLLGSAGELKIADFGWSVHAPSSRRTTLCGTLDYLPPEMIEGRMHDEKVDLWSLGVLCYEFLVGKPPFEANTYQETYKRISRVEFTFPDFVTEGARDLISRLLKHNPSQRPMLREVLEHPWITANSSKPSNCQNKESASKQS
The experiment in a line: Inhibition of Aurora A (unknown origin).

Data set [6] concerns the target T2, Dual specificity mitogen-activated protein kinase kinase 1 (Homo sapiens, UniProt Q02750). The experiment in a line: Inhibition of recombinant full length human N-terminal GST-tagged C-terminal His6-tagged MEK1 expressed in Escherichia coli using myelin basic protein as substrate in presence of activated BRAF and ERK2 by ELISA.
Target sequence in this assay (Q02750 whole entry): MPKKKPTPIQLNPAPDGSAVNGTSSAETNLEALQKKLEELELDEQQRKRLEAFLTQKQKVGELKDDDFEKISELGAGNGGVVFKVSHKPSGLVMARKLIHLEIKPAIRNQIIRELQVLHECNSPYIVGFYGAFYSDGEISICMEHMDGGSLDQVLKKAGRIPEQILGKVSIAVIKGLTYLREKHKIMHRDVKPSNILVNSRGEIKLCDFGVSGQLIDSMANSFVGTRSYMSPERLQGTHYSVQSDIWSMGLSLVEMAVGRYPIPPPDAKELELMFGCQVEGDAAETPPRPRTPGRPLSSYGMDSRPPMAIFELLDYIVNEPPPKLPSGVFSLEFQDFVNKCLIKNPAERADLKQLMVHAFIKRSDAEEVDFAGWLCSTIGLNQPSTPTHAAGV
Data set [7] has as its target T2, Dual specificity mitogen-activated protein kinase kinase 1. The experiment in a line: Inhibition of MEK1 in […] human A549 cells assessed as reduction in ERK1/2 phosphorylation by ELISA. It counts as cell-based. Background: ELISA stands for enzyme-linked immunosorbent assay.
Target sequence in this assay (Q02750 whole entry, looked up, change not shown): as the sequence (Q02750 whole entry) above
The target of data set [8] is Epidermal growth factor receptor (Homo sapiens, UniProt P00533). Nature of the data set: Inhibition of EGFR (unknown origin).
Data set [9] addresses Focal adhesion kinase 1 (Homo sapiens, UniProt Q05397). Nature of the data set: Inhibition of FAK in human MCF7 cells. It is filed as cell-based.
Data set [10] addresses Receptor tyrosine-protein kinase erbB-2 (Homo sapiens, UniProt P04626). The experiment in a line: Inhibition of HER2 (unknown origin).
The target in data set [11] is Vascular endothelial growth factor receptor 2 (Homo sapiens, UniProt P35968). Nature of the data set: Inhibition of VEGFR2 (unknown origin).
Vascular endothelial growth factor receptor 2, sequence (P35968 whole entry): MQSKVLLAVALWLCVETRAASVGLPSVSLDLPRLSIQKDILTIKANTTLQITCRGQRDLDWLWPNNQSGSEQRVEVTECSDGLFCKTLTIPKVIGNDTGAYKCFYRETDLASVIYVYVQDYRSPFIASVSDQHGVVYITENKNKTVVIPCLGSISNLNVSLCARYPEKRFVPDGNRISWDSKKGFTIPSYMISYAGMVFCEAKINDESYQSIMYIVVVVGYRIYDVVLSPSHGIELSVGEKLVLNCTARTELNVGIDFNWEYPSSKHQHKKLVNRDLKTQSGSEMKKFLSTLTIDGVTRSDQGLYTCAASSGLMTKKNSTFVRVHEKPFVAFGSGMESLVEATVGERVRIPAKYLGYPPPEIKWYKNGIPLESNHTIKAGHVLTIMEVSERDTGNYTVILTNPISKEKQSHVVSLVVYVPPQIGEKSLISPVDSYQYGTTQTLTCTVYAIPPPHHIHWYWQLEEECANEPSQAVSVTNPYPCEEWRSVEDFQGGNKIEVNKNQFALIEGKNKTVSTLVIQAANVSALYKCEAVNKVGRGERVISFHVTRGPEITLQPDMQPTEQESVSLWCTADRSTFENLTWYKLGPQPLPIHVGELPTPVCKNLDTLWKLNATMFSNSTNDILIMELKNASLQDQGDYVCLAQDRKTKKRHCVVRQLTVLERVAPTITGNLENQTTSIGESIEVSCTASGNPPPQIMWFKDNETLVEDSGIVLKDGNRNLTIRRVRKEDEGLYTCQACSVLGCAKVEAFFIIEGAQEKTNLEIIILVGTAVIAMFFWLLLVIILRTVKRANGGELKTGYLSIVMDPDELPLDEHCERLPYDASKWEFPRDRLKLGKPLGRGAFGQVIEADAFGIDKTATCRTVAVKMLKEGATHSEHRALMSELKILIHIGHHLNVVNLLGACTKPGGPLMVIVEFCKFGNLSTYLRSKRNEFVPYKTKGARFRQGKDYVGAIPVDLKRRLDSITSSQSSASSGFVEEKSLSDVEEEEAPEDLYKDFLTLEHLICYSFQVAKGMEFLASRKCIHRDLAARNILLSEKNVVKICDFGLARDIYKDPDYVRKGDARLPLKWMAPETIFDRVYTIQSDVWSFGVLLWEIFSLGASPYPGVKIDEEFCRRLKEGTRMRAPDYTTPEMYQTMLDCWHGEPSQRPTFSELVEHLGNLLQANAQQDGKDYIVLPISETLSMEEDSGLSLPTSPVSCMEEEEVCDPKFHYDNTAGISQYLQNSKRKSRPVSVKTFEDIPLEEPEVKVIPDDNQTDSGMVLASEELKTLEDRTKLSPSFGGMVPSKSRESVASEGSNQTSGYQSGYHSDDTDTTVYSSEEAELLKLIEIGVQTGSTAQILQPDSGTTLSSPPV

Receptor tyrosine-protein kinase erbB-2, sequence (P04626 whole entry): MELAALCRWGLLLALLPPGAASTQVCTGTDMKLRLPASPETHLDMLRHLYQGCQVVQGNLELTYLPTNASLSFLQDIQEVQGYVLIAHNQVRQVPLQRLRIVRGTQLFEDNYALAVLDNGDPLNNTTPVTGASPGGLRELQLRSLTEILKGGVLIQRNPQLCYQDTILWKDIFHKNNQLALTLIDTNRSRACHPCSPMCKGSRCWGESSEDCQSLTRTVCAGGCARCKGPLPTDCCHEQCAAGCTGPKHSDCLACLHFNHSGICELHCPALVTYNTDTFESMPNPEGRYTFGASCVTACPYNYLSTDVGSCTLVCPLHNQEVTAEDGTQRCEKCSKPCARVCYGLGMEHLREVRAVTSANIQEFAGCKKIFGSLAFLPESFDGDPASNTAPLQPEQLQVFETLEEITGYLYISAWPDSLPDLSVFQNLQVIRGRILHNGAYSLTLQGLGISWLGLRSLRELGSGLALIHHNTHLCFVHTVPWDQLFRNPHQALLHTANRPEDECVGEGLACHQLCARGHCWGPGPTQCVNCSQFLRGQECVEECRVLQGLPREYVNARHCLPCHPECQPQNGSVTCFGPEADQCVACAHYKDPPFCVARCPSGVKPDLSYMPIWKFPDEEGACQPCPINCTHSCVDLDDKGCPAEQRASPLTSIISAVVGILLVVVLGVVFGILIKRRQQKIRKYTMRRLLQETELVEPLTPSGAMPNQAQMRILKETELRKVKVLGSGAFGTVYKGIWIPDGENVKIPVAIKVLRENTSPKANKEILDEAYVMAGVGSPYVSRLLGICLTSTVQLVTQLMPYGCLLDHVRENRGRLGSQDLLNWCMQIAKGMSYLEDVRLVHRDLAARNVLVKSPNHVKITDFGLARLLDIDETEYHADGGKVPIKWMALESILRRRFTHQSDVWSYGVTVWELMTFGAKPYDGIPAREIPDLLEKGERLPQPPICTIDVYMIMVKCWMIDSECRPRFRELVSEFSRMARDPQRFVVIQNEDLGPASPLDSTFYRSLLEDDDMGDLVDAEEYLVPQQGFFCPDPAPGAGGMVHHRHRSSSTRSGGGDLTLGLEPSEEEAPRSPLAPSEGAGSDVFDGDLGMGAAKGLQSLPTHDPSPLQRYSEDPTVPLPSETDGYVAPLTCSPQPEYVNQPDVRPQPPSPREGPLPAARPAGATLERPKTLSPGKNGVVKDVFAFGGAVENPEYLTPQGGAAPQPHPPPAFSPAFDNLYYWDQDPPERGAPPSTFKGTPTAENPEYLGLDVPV
Epidermal growth factor receptor, sequence (P00533 whole entry): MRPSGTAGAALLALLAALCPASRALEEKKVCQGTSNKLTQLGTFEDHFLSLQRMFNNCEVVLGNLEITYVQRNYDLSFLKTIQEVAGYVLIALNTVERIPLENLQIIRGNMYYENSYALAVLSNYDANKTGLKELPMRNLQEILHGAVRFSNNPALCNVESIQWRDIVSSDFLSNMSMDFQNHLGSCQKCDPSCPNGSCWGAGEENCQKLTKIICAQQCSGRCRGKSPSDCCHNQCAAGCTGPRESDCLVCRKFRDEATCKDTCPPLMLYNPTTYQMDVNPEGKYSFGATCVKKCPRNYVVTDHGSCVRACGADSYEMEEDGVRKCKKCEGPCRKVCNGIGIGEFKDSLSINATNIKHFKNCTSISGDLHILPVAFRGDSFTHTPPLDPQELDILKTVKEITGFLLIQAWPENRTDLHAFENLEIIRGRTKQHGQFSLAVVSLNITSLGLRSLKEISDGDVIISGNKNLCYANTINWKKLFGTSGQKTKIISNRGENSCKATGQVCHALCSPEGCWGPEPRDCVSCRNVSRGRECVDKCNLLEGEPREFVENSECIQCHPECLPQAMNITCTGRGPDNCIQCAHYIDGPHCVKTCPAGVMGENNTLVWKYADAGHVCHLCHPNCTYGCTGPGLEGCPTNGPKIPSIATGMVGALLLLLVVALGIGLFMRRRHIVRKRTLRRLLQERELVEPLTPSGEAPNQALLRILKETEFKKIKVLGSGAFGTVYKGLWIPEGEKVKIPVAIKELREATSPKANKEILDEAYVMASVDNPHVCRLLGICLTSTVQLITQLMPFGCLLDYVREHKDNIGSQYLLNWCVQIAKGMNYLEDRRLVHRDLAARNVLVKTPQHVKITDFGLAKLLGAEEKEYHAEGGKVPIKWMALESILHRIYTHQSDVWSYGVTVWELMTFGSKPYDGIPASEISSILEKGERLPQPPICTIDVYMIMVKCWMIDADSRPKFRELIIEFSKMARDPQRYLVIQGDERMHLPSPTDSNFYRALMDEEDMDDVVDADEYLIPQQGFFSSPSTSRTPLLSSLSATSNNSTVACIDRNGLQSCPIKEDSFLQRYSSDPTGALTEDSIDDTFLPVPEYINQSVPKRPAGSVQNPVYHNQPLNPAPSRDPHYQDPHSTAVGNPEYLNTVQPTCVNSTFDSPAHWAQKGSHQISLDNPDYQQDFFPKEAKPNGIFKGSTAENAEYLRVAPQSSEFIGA

As to `O=C(NOCc1ccccc1F)c1cn(-c2ccc(Cl)cc2)nc1-c1ccccc1`, the GI50 in data set [1] worked out at 4.17 µM; in [2], 15.1 µM; in [3] it was 12.1 µM. In addition, in [4], the CC50 at 48 h was 126 µM.

As to `Cc1ccc(-n2cc(C(=O)NOCc3ccc(Cl)cc3Cl)c(-c3ccccc3)n2)cc1`, the GI50 came out at 2.04 µM in data set [1], 2.31 µM in [2] and 1.08 µM in [3]. The CC50 at 48 h in data set [4] stood at 39.6 µM.

For the molecule `Cc1ccc(-n2cc(C(=O)NOCc3ccccc3)c(-c3ccccc3)n2)cc1`, the GI50 was determined as 6.69 µM in data set [1], 1.87 µM in data set [2] and 1.14 µM in data set [3]. The CC50 at 48 h in data set [4] was found to be 40.8 µM.

Regarding `O=C(NOCc1ccccc1F)c1cn(-c2ccccc2)nc1-c1ccccc1`, the values for the GI50 in data set [1], in [2] and in data set [3] were 11.8 µM, 16.1 µM and 5.94 µM, respectively. In addition, in [4], the CC50 at 48 h turned out to be 75.7 µM.

On to `O=C(NOCc1ccccc1)c1cn(-c2ccccc2)nc1-c1ccccc1`, for which the GI50 in data set [1] came to 8.83 µM; in data set [2] it was 13.4 µM; in [3], 5 µM. In addition, the CC50 at 48 h in data set [4] worked out at 122 µM.

For `COc1ccc(-n2cc(C(=O)NOCc3ccccc3)c(-c3ccccc3)n2)cc1`, the figures for the GI50 in [1], in [2] and in data set [3] were 2.64 µM, 2.77 µM and 1.94 µM, respectively. Further, the CC50 at 48 h in data set [4] stood at 201 µM.

As to `O=C(NOCc1ccc(Cl)cc1Cl)c1cn(-c2ccc(Cl)cc2)nc1-c1ccccc1`, the 50% growth inhibitory concentration (GI50) was found to be 5.16 µM in [1], 16.2 µM in data set [2] and 13.1 µM in [3]. The CC50 at 48 h in data set [4] worked out at 46.3 µM.

As to `COc1ccc(-n2cc(C(=O)NOCc3ccccc3F)c(-c3ccccc3)n2)cc1`, the figures for the GI50 in [1], in data set [2] and in [3] were 2.9 µM, 6 µM and 2.16 µM, respectively. In addition, in [4], the CC50 at 48 h is 24.6 µM.

For the molecule `O=C(NOCc1ccc(Cl)cc1Cl)c1cn(-c2ccccc2)nc1-c1ccccc1`, the GI50 in data set [1] was 5.1 µM; in data set [2], 9.66 µM; in data set [3] it was 7.35 µM. In [4], the CC50 at 48 h came out at 40.2 µM.

For `O=C(NOCc1ccccc1Cl)c1cn(-c2ccc(F)cc2)nc1-c1ccccc1`, the concentration for 50% growth inhibition (GI50) in data set [1] is 36.4 µM; in data set [2], 11.4 µM; in data set [3], 8.33 µM. The CC50 at 48 h in data set [4] turned out to be 44.7 µM.

`O=C(NOCc1ccccc1Cl)c1cn(-c2ccccc2)nc1-c1ccccc1`: the GI50 in [1] is 17.8 µM; in [2] it was 7.41 µM; in data set [3], 10.3 µM. Besides, in data set [4], the cytotoxic concentration (CC50) at 48 h was found to be 82 µM.

For `Cc1ccc(-n2cc(C(=O)NOCc3ccccc3F)c(-c3ccccc3)n2)cc1`, the IC50 in data set [5] is 8.3 µM; in data set [6], 0.091 µM; in data set [7], 0.61 µM; in data set [8] it was over 25 µM; in data set [9], 15.6 µM; in data set [10], over 25 µM. In addition, the IC50 in data set [11] was over 25 µM. The GI50 in data set [1] was found to be 1.18 µM; in data set [2], 2.11 µM; in [3], 0.26 µM. In data set [4], the CC50 at 48 h worked out at 20.6 µM.

Regarding `O=C(NOCc1ccc(Cl)cc1Cl)c1cn(-c2ccc(F)cc2)nc1-c1ccccc1`, the GI50 in data set [1] was 7.35 µM; in data set [2], 25.3 µM; in data set [3], 14 µM. In addition, the CC50 at 48 h in [4] was found to be 45 µM.

For `O=C(NOCc1ccccc1)c1cn(-c2ccc(F)cc2)nc1-c1ccccc1`, the figures for the GI50 in data set [1], in data set [2] and in [3] were 6.11 µM, 15.3 µM and 10.4 µM, respectively. For the same molecule, the CC50 at 48 h in data set [4] came out at 217 µM.

On to `COc1ccc(-n2cc(C(=O)NOCc3ccc(Cl)cc3Cl)c(-c3ccccc3)n2)cc1`, for which the GI50 in [1] was 5.75 µM; in data set [2], 2.57 µM; in data set [3], 3.83 µM. Further, in data set [4], the CC50 at 48 h worked out at 545 µM.

In the case of `COc1ccc(-n2cc(C(=O)NOCc3ccccc3Cl)c(-c3ccccc3)n2)cc1`, the GI50 in [1] was determined as 3.48 µM; in data set [2], 3.73 µM; in [3] it was 2.45 µM. In addition, in [4], the CC50 at 48 h stood at 586 µM.

Regarding `O=C(NOCc1ccccc1F)c1cn(-c2ccc(F)cc2)nc1-c1ccccc1`, the results for the GI50 in data set [1], in [2] and in [3] were 10.3 µM, 12 µM and 17.5 µM, respectively. Besides, the CC50 at 48 h in data set [4] was 147 µM.

For `Cc1ccc(-n2cc(C(=O)NOCc3ccccc3Cl)c(-c3ccccc3)n2)cc1`, the GI50 in data set [1] worked out at 4.68 µM; in data set [2], 2.64 µM; in data set [3], 0.38 µM. Moreover, the CC50 at 48 h in data set [4] is 38.7 µM.

Consider `O=C(NOCc1ccccc1Cl)c1cn(-c2ccc(Cl)cc2)nc1-c1ccccc1`, for which the concentration for 50% growth inhibition (GI50) in data set [1] stood at 8.85 µM; in data set [2], 16.1 µM; in [3] it was 15.5 µM. Moreover, the CC50 at 48 h in data set [4] worked out at 129 µM.

For `O=C(NOCc1ccccc1)c1cn(-c2ccc(Cl)cc2)nc1-c1ccccc1`, the GI50 in [1] came to 8.35 µM; in data set [2] it was 10.8 µM; in data set [3], 13 µM. Also, the CC50 at 48 h in [4] stood at 51.9 µM.

Regarding `COc1cc2ncnc(Nc3ccc(F)c(Cl)c3)c2cc1OCCCN1CCOCC1` [GEFITINIB], in data set [3], the GI50 worked out at 2.86 µM.

The term GI50 denotes the concentration that inhibits growth by half. Broadly, the CC50 is the concentration giving 50% cytotoxicity. The term IC50 denotes the point on the concentration scale where inhibition reaches its midpoint.
